The source of these data is ChEMBL document CHEMBL4330182, “Advance of Seriniquinone Analogues as Melanoma Agents” (ACS Med Chem Lett, 2019).

Values after ≈ are worked out from the molar mass of the structure shown. Active and inactive are the calls of the source. No cut-off for these calls is given here.

The subject of data set [1] is Malme-3M. Description: Cytotoxicity against human MALME-3M cells after 72 hrs by MTT assay. It counts as functional, cell-based.
The test system of data set [2] is SK-MEL-28. Description: Cytotoxicity against human SK-MEL-28 cells after 72 hrs by MTT assay. It counts as functional, cell-based. Conditions: SK-MEL-28, 72 h.
Data set [3] in a line: Solubility of the compound in pH 6.5 solution. The class given is physicochemical. Particulars: buffer. The essentials: (§1)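 Solubility S was determined in buffer at pH 6.5 for the parent series and regioisomer mixtures, and at pH 7.2 for the phenol/carbamate series.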
Data set [4] concerns HCT-116. Description: Cytotoxicity against human HCT116 cells after 72 hrs by MTT assay. Conditions: HCT-116, 72 h. The class given is functional, cell-based.
The test system of data set [5] is SK-MEL-28. Description: Induction of DCD mRNA expression in human SK-MEL-28 cells at 30 to 100 nM after 24 hrs by RT-qPCR method. The class given is functional, cell-based. A general note: Quantitative PCR measures a nucleic acid by following its amplification.
A short description of data set [6]: Drug metabolism in aqueous media assessed as 2-hydroxydinaphtho[2,3-b:2',3'-d]thiophene-5,7,12,13-tetraone formation by NMR analysis. The essentials:
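DMSO stocks of the carbamate at 1.0 or 0.5 mg/mL were diluted 20-fold into PBS pH 7.2. Samples were held 24 h at 23 °C, and hydrolytic release of the phenol (purple salt) was monitored.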

The nature of data set [7]: Stability of the compound at 23 degC for 3 months at solid state. It counts as physicochemical. Particulars: 2191.5 h.
In data set [8] the test system is Malme-3M. Description: Induction of DCD mRNA expression in human MALME-3M cells at 30 to 100 nM after 24 hrs by RT-qPCR method. It counts as functional, cell-based.
Data set [9] deals with HCT-116. Description: Induction of oxidative stress in human HCT116 cells at 100 uM after 1 hr by CellROX green/NucBlue staining based confocal microscopic method. It counts as cell-based. Particulars: hct-116, 1 h. The essentials:
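HCT-116 cells were stained with CellROX Green for reactive oxygen species and counterstained with NucBlue for nuclei. Imaging was by confocal microscopy, scoring green fluorescent mitochondria as the oxidative-stress read-out.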

The test system of data set [10] is Calf thymus DNA. Description: Binding affinity to calf thymus DNA at 60 uM by fluorescence spectral analysis. It counts as nucleic-acid assay. Conditions: Bos taurus. The essentials: (§2)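 Fluorescence emission spectra recorded while calf thymus DNA was titrated into the compound solution. […] Binding was judged by attenuation (quench) of emission on DNA addition.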

In data set [11] the test system is HCT-116. Description: Induction of DCD mRNA expression in human HCT116 cells at 1 to 10 uM after 24 hrs by RT-qPCR method. It counts as functional, cell-based.
A short description of data set [12]: Solubility of the compound in pH 7.2 solution. The class given is physicochemical. Conditions: buffer. An outline of the steps:
as §1

A short description of data set [13]: Stability of the compound in pH 7.2 PBS buffer at 37 degC for 48 hrs by NMR analysis. The class given is physicochemical. Particulars: pH 7.2, 48 h.
Data set [14] is described as follows: Stability of the compound in pH 7.2 PBS buffer at 23 degC for 1 month by NMR analysis. The class given is physicochemical. Particulars: pH 7.2, 730.5 h. An outline of the steps: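 Purity was followed by NMR in PBS pH 7.2 for 1 month at 23 °C, and in cell culture medium at 37 °C for 48 h (limit of testing).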
The subject of data set [15] is Calf thymus DNA. Put plainly: Binding affinity to calf thymus DNA at 20 uM by fluorescence spectral analysis. It counts as nucleic-acid assay. Particulars: Bos taurus. The essentials:
as §2

As usually defined, the IC50 is the concentration at which inhibition is half-maximal. A low value points to greater potency in that assay. As a reminder, the solubility is the concentration that dissolves in the medium under given conditions. In the case of `O=c1c2ccccc2c(=O)c2c1[nH]c1c(=O)c3ccccc3c(=O)c12`, the results for the IC50 in the data set with Malme-3M [1], in the data set with SK-MEL-28 [2] and in the data set with HCT-116 [4] were 2030 nM, 4300 nM and 4240 nM, respectively. In data set [3], this molecule registered a solubility of 0.4 µM (≈ 0.131 µg/mL).
Take `CCCCNC(=O)Oc1ccc2c(=O)c3sc4c(=O)c5ccccc5c(=O)c4c3c(=O)c2c1`: the result in the data set on SK-MEL-28 [5], with Malme-3M [8] and in the data set with HCT-116 [11] was Active. Moreover, the results for the IC50 with Malme-3M [1], with SK-MEL-28 [2] and with HCT-116 [4] were 60 nM, 1800 nM and 750 nM, respectively. In addition, the Drug metabolism result in [6] is reported as “Metabolite detected”. For the same molecule, the Stability result in [7] was “Stable”. Also, the Activity result in the data set with HCT-116 [9] is on record as “Non-Toxic”. Moreover, in the data set on Calf thymus DNA [10], the outcome was inactive. The molecule also displayed a solubility in data set [12] of 24.6 µM (≈ 11.3 µg/mL).
As to `O=c1c2ccccc2c(=O)c2c1sc1c(=O)c3ncccc3c(=O)c12`, the 50% inhibitory concentration (IC50) turned out to be 100 nM in the data set with Malme-3M [1], 2150 nM in the data set with SK-MEL-28 [2] and 540 nM in the data set with HCT-116 [4]. Moreover, in data set [3], the solubility was 0.5 µM (≈ 0.173 µg/mL).
For `COc1ccc2c(=O)c3sc4c(=O)c5ccccc5c(=O)c4c3c(=O)c2c1`, the Stability entry in [13], in data set [7] and in data set [14] was “Stable” each time. Moreover, the figures for the IC50 in the data set on Malme-3M [1], with SK-MEL-28 [2] and with HCT-116 [4] were 60 nM, 7000 nM and 8160 nM, respectively. This molecule displayed a solubility in data set [12] of 8.2 µM (≈ 3.07 µg/mL).
Consider `O=c1c2ccccc2c(=O)c2c1sc1c(=O)c3ccccc3c(=O)c12`, for which the outcome in the data set on SK-MEL-28 [5], with Malme-3M [8] and with HCT-116 [11] was Active. For the same molecule, the half-inhibitory concentration (IC50) worked out at 50 nM with Malme-3M [1], 360 nM in the data set with SK-MEL-28 [2] and 1290 nM in the data set with HCT-116 [4]. Besides, the solubility in data set [3] came to 0.06 µM (≈ 0.0207 µg/mL). Moreover, the result with Calf thymus DNA [10] was inactive.
Turning to `O=c1c2ccccc2c(=O)c2c1oc1c(=O)c3ccccc3c(=O)c12`, the IC50 stood at 1110 nM in the data set on Malme-3M [1], 3470 nM in the data set on SK-MEL-28 [2] and 4080 nM in the data set on HCT-116 [4]. Also, the solubility in data set [3] was 0.09 µM (≈ 0.0295 µg/mL).
`COc1cccc2c1C(=O)c1c(O)c3c(c(O)c1C2=O)C[C@@](O)(C(=O)CO)C[C@@H]3O[C@H]1C[C@H](N)[C@H](O)[C@H](C)O1` [DOXORUBICIN]: the figures for the 50% inhibitory concentration (IC50) in the data set on Malme-3M [1] and in the data set with SK-MEL-28 [2] were 500 nM and 3000 nM, respectively. Also, the outcome in the data set with Calf thymus DNA [15] was Active.
As to `O=c1c2ccccc2c(=O)c2c1sc1c(=O)c3ccc(O)cc3c(=O)c12`, the Stability entry in data set [13], in [7] and in data set [14] was “Stable” in each case. For the same molecule, the result in the data set with SK-MEL-28 [5], with Malme-3M [8] and in the data set on HCT-116 [11] was Active. Also, the half-maximal inhibitory concentration (IC50) with Malme-3M [1] was 220 nM; with SK-MEL-28 [2], 330 nM; in the data set with HCT-116 [4], 1450 nM. The molecule further showed a solubility in data set [12] of 0.4 µM (≈ 0.144 µg/mL).
